Source: PubChem
An excerpt weighted towards active compounds, which were near 2.3% of everything screened.
OXTR agonist = agonists of human oxytocin receptor. P30559. CHO-OTR cells, Fluo-8 calcium fluorescence; normalized: DMSO 0%, oxytocin 100%. activation, % at 3 µM. 0.32% of 320,000 active;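 active means activation above the mean of all tested compounds plus 3 SD, cutoff set per screening run, cut at about 20% in these data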;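 further: peak over basal fluorescence ratio from a 100 s FLIPR kinetic read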
TAAR1 agonist = human TAAR1 agonism | CHO RD-HGA16 TAAR1, Fluo-8 calcium fluorescence; vehicle wells 0%, saturating PEA agonist 100% | 0.99% of 360,000 active | activation, % at 3 µM | Q96RJ0;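 active means activation above the mean activation of all test compounds in the run plus 3 SD, cut at about 38% in these data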
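test system = CHO RD-HGA16 cells carrying human TAAR1 plus Gα16 | schedule = 17-24 h seeding, 75 min 37 °C dye, 30 min RT | compound dosing = 3 µM single concentration | control set = DMSO and PEA EC100 | replicates = n 1 | signal = Fluo-8 fluorescence, 5 s baseline then 140 s kinetic read | measure = percent activation vs PEA EC100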
V1R ag counter = activates human V1a receptor in oxytocin agonist counter-screen; AID 2797; 0.25% of 320,000 active; CHO-V1R cells, Fluo-8 calcium fluorescence, agonist mode; 0% DMSO, 100% 3 nM vasopressin; activation, % at 3 µM;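 active means activation above the mean activation of all tested compounds plus 3 SD, per screening run, cut at about 20% in these data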;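 further: signal is peak over basal fluorescence ratio across a 100 second FLIPR read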
Target sequence (P37288 whole entry, looked up): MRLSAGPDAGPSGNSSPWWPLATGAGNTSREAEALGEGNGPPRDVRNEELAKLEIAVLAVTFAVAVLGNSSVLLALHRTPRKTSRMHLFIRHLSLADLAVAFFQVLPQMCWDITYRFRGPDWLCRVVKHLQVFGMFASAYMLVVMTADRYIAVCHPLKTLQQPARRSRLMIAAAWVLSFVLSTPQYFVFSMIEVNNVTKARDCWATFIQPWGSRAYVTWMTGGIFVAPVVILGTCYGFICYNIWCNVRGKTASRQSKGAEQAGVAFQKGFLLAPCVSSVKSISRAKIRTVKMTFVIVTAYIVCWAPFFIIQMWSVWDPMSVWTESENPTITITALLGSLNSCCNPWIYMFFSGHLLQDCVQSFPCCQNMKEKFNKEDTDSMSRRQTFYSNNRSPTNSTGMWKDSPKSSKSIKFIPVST
TAAR1 antagonist = antagonists of human TAAR1; Q96RJ0; CHO RD-HGA16 TAAR1, Fluo-8 calcium fluorescence, antagonist; inhibition, % at 3 µM; 1.5% of 360,000 active;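 active means inhibition above a per-plate cutoff, the mean inhibition of test compounds on that plate plus 3 SD, cut at about 49% in these data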
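Test system: hTAAR1-expressing CHO RD-HGA16 cells, Gα16-coupled; Probe or stimulus: EC80 β-phenethylamine stimulus; Compound dosing: single nominal final test compound concentration of 3 µM; Timing: 140 s kinetic read after compound, 140 s after agonist; Signal: Fluo-8 calcium-sensitive fluorescence; Measure: % inhibition of agonist calcium response; Controls: DMSO and EC80 PEA controls.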
OXTR potentiate = potentiators of human oxytocin receptor. CHO-OTR cells, Fluo-8 calcium fluorescence, potentiator mode; 0% = oxytocin EC15, 100% = EC100. activation, % at 3 µM. 0.061% of 320,000 active. AID 2445;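 active means activation above that plate's cutoff, the mean activation of tested compounds plus 3 SD, cut at about 6.6% in these data, passing the limit was not always enough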
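Assay system: CHO-OTR cells, human receptor / Also added: oxytocin at about EC15, sub-maximal agonist stimulus / Dosing: single dose, 3.0 µM nominal final compound concentration / Incubation: 6 min pre-incubation, 100 s read / Technique: Fluo-8 calcium dye fluorescence / Read-out: % activation vs EC15 and EC100 oxytocin / Benchmarks: EC15 oxytocin low, 75 nM oxytocin high / Replicates: singlicate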
Of the large screens only hits and unclear results are named; the others gave an inactive call.

CCN(CC(=O)Nc1c(F)cccc1F)C(=O)C1=COCCO1	none
Cn1c(N)c(C(=O)COC(=O)c2ccc(F)cc2Cl)c(=O)n(C)c1=O	none
CN(Cc1cn(Cc2cccc(C(F)(F)F)c2)nn1)C1CN(Cc2cn(Cc3cccc(C(F)(F)F)c3)nn2)S(=O)(=O)C1 (stereo not drawn)	none (no result: OXTR agonist, V1R ag counter, OXTR potentiate)
CC(=O)C1=C(C)NC(=S)NC1c1ccc(F)cc1 (stereo not drawn)	none (no result: OXTR agonist, V1R ag counter, OXTR potentiate)
Cc1cc(C(=O)CSc2nc(N)cc(N)n2)c(C)n1CCc1ccc(F)cc1	TAAR1 agonist 38.9
Cc1cc(C(=O)CN2C(=O)CCC2=O)c(C)n1Cc1ccccc1	TAAR1 agonist 40
COc1ccc(-c2cc(C3CCN(c4cc(Cl)nc(N)n4)CC3)[nH]n2)cc1	TAAR1 agonist 43
CN(c1ccccc1)S(=O)(=O)c1cccc(C(=O)OCC(=O)NCc2ccccc2)c1	none
CC(C)/C=C1\CC/C(=C\c2ccc(N(C)C)cc2)C1=O	OXTR agonist 69.4, TAAR1 agonist 56.6, V1R ag counter 59.2, TAAR1 antagonist 71.7
CC(C)(C)[C@H]1COC(=O)[C@@H](Cc2ccc(F)cc2)C/C=C\C[C@@H](CC(=O)N[C@@H](CO)Cc2ccccc2)C(=O)N1	TAAR1 antagonist 58
CCc1nc2ccc(C(=O)Nc3ccc(Cl)c(Cl)c3)cn2c1N(C)Cc1ccc(OC)cc1	none (no result: OXTR agonist, V1R ag counter, OXTR potentiate)
COc1ccc(CNC[C@@H](CCCCN(C)Cc2ccc(OC)cc2)N2C[C@H](c3ccccc3)N(CCc3ccc(Cl)c(Cl)c3)C(=O)C2=O)cc1	OXTR agonist 29, V1R ag counter 58 (no result: TAAR1 agonist, TAAR1 antagonist)
O=C(Nc1ccccc1C(=O)NCCCN1CCOCC1)c1ccc(Cl)cc1	none
COc1ccc(N(CC(=O)NCCSCc2ccccc2C)S(=O)(=O)c2ccccc2)cc1	TAAR1 antagonist 52
CN(C)c1ccc(CC(=O)N2CCCC(c3cc(C(=O)Nc4ccc(C(C)(C)C)cc4)no3)C2)cc1 (stereo not drawn)	TAAR1 antagonist 55.5 (no result: OXTR agonist, V1R ag counter, OXTR potentiate)
O=C(Nc1ccc(Cl)c(Cl)c1)C1=Cc2ccccc2OC1	TAAR1 antagonist 59.6
O=C(CCc1nc(-c2ccccc2F)no1)Nc1ccc(Oc2ccccc2)cc1	TAAR1 antagonist 53.8
COc1ccc(-c2[nH]c(-c3ccc(C)cc3)nc2SCC(=O)Nc2nccs2)cc1	none
O=C(CN1C(=O)/C(=C/c2ccccc2F)Sc2ccccc21)N1CCN(c2ccccn2)CC1	none
O=C(N/N=C/c1c(O)ccc2ccccc12)c1ccc(Br)o1	OXTR agonist 20, V1R ag counter 22
CCOc1ccc(NC(=O)COC(=O)c2ccc3c(c2)C(=O)N(CCc2ccccc2)C3=O)cc1	TAAR1 agonist 38.2
Oc1ccc2sc(-c3ccccc3O)c(-c3ccc(OCCN4CCCCC4)cc3)c2c1	TAAR1 agonist 39, TAAR1 antagonist 53 (no result: OXTR agonist, V1R ag counter, OXTR potentiate)
CC(=C/c1ccccc1)/C=N/NC(=O)c1ccc2nc[nH]c2c1	none
O=C(COC(=O)[C@H](Cc1ccccc1)NC(=O)c1ccco1)Nc1ccccc1	none
C/C=C(/C)C(=O)OC1CC(C)(C)C[C@H]2C3=CC[C@@H]4[C@@]5(C)CCC(O[C@@H]6O[C@@H](C(=O)O)[C@@H](O)C(O[C@@H]7OC[C@H](O)[C@@H](O)[C@@H]7O[C@@H]7OC(CO)C(O)[C@@H](O)[C@@H]7O)C6O[C@@H]6OC(CO)C(O)C(O)C6O)[C@@](C)(CO)[C@@H]5CC[C@]4(C)[C@]3(C)CC(O)[C@@]12CO (stereo partly drawn)	OXTR agonist 44.3, V1R ag counter 22.4 (no result: TAAR1 agonist, TAAR1 antagonist)
COc1cc2cc(C(=O)NCCc3c[nH]c4ccccc34)c(N)nc2cc1OC	TAAR1 agonist 52.2, TAAR1 antagonist 70.3 (no result: OXTR agonist, V1R ag counter, OXTR potentiate)
Cn1nc(C(=O)NNC(=O)c2ccc(Cl)cc2)ccc1=O	none
COc1ccc(C(=O)CC(SCC(NC(C)=O)C(=O)O)c2ccc(Cl)cc2)cc1OC (stereo not drawn)	none
O=C(Nc1cccs1)Nc1ccc(F)cc1F	TAAR1 agonist 39.3
CN1CCS/C1=C/C=C1/SC(=S)N(Cc2ccccc2)C1=O	none
CN[C@@H]1CC[C@H](c2ccc(Cl)c(Cl)c2)c2ccccc21	TAAR1 agonist 44.6 (no result: OXTR agonist, V1R ag counter, OXTR potentiate)
Cc1cccc(N2C(=O)c3cccc4c(N)ccc(c34)C2=O)c1	OXTR agonist 172, TAAR1 agonist 101, V1R ag counter 139
O=C(CSc1nnc(-c2ccc(Cl)cc2)n1Cc1ccco1)Nc1ccc2c(c1)OCCO2	none
COc1ccc2sc(N(CCCN(C)C)C(=O)c3ccc(S(=O)(=O)N(C)Cc4ccccc4)cc3)nc2c1	TAAR1 agonist 43.1
COc1ccc(-n2nc(C(=O)NCC(=O)N3CCCC(C)C3)c3ccccc3c2=O)cc1Cl (stereo not drawn)	none
